For data set [1], the system named is Human immunodeficiency virus 1. The experiment in a line: Antiviral activity against HIV1 A17 harbouring RT K103N/Y181C mutant infected in human C8166 cells assessed as protection against virus-induced cytopathic effect after 3 days by syncytium reduction assay. Particulars: Human immunodeficiency virus 1, A17, C8166, 72 h. The class given is functional, organism-based. In short, it runs like this: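 C8166 cells (4 × 10⁵/mL) infected at M.O.I 0.06 in the presence of various compound concentrations; cultured 3 days, syncytia (multinucleated giant cells) scored under inverted microscope; EC50 = concentration blocking syncytia formation by 50%. AZT and GW678248 as drug controls. Mean of at least two separate experiments.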
Background: Damage to the host cells serves as the signal in cytopathic effect assays.

Data set [2] has as its system Human immunodeficiency virus 2. The experiment in a line: Antiviral activity against HIV2 ROD infected in human C8166 cells assessed as protection against virus-induced cytopathic effect after 3 days by syncytium reduction assay. The data set is classed as functional, organism-based. As to conditions: Human immunodeficiency virus 2, ISOLATE ROD, C8166, 72 h. In short, it runs like this:
(§1)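 C8166 cells (4 × 10⁵/mL) infected at MOI 0.06 in presence of graded compound concentrations; AZT and GW678248 as drug controls. After 3 days culture, syncytia (multinucleated giant cells) counted under inverted microscope; EC50 taken as concentration blocking 50% syncytium formation. Mean of at least two separate experiments.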

Data set [3] addresses Human immunodeficiency virus type 1 reverse transcriptase (Human immunodeficiency virus 1, UniProt Q72547). The experiment in a line: Inhibition of wild type HIV1 reverse transcriptase activity using poly (rA)/oligo (dT)15 homopolymer template after 1 hr by ELISA. In short, it runs like this: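 Wild-type RT; oligo(dT) immobilized on plates, poly(rA) template, biotin-11-dUTP incorporation. Reaction: 50 mM Tris-HCl pH 8.3, 3 mM MgCl2, 75 mM KCl, 5 mM DTT, 0.13 mg/mL BSA, […]; 37 °C, 1 h. Detection by streptavidin-alkaline phosphatase and PNPP (30 min, 37 °C), stopped with 0.5 M NaOH.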

Data set [4] deals with Human immunodeficiency virus 1. The data set is described as follows: Antiviral activity against wild type HIV1 3B infected in human C8166 cells assessed as protection against virus-induced cytopathic effect after 3 days by syncytium reduction assay. The data set is classed as functional, organism-based. As to conditions: Human immunodeficiency virus 1, 3B, C8166, 72 h. The method, boiled down:
as §1

Data set [5] is described as follows: Therapeutic index, ratio of CC50 for human C8166 cells to EC50 for wild type HIV1 3B infected in human C8166 cells. The class given is cell-based. As to conditions: C8166 cells infected with wild type HIV1 3B, read-out: Ratio CC50/EC50. In short, it runs like this:
(§2)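 CC50 from MTT assay on uninfected C8166 cells (A570/630, dose-response curve, 50% viable cell reduction) divided by EC50 from 3-day syncytium reduction assay in C8166 cells (4 × 10⁵/mL) infected at M.O.I 0.06; syncytia scored microscopically. Values are means of at least two separate experiments.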

A short description of data set [6]: Therapeutic index, ratio of CC50 for human C8166 cells to EC50 for HIV1 A17 harbouring RT K103N/Y181C mutant infected in human C8166 cells. As to conditions: read-out: Ratio CC50/EC50. The class given is cell-based. In short, it runs like this: as §2
In data set [7] the test system is C8166. The experiment in a line: Cytotoxicity against human C8166 cells assessed as decrease in cell viability by MTT assay. The class given is functional. The method, boiled down:
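Uninfected C8166 cells exposed to compound; viability read by MTT colorimetric assay at A570/630. CC50, the concentration reducing viable cells by 50%, taken from dose-response curve. Mean of at least two separate experiments.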

These results are taken from ChEMBL document CHEMBL2150921, “Synthesis, structure-activity relationships, and docking studies of N-phenylarylformamide derivatives (PAFAs) as non-nucleoside HIV reverse transcriptase inhibitors” (Eur J Med Chem, 2012).

Consider `Cc1ccc(C(=O)Nc2cc(Cl)ccc2OCC(=O)Nc2ccc(S(N)(=O)=O)cc2C)cc1C`, for which the EC50 in data set [1] came to 100 nM; in data set [2], 4370 nM; in data set [4], 0.32 nM. In data set [3], this molecule registered an IC50 of 1.14 nM. Also, the selectivity ratio was found to be 261000 in data set [5] and 836 in data set [6]. Further, in data set [7], the CC50 was 84100 nM.
As to `Cc1cc(S(N)(=O)=O)ccc1NC(=O)COc1ccc(Cl)cc1NC(=O)c1cc(Cl)cc(C#N)c1`, the EC50 is 290 nM in data set [1], 23200 nM in data set [2] and 0.96 nM in data set [4]. This molecule also yielded an IC50 in data set [3] of 2.05 nM. Besides, the figures for the selectivity ratio in data set [5] and in data set [6] were 136000 and 454, respectively. In addition, the CC50 in data set [7] worked out at 131000 nM.

One may read the EC50 as the concentration that produces a half-maximal response. For orientation: IC50 means the concentration that inhibits the measured activity by half. As usually defined, the CC50 is the concentration at which the toxic effect on the cells reaches its halfway point.
